Results gathered from unrelated publications.
Protocols differ between the studies behind these lines.
SRD5A1: 3-oxo-5-alpha-steroid 4-dehydrogenase 1 (SRD5A1, Homo sapiens, UniProt P18405)
HTR2A: 5-hydroxytryptamine receptor 2A (HTR2A, Homo sapiens, UniProt P28223)
CNR1: Cannabinoid receptor 1 (CNR1, Homo sapiens, UniProt P21554)

SMILES	target	test	system	setting	inhibition
Cc1cc(O)c(-c2ccc([C@@H](C)CN(C)C)cc2)c2c1[nH]c(=O)c1sccc12	Serine/threonine-protein kinase A-Raf (ARAF, Homo sapiens, UniProt P10398)	enzyme activity, inhibitor	–	0.1 µM, lysate	-26%
NC/C(=C\F)COc1cccc(Cn2c(=S)[nH]c(=O)c3[nH]cnc32)c1	Hepatic sodium/bile acid cotransporter (SLC10A1, Homo sapiens, UniProt Q14973)	transporter uptake, inhibitor	–	30 µM	< 50%
COC(=O)C=Cc1ccc(OC(C)=O)c(OC)c1	SRD5A1	enzyme activity in cells, inhibitor	HaCaT	50 µM	26.4%
COc1cc2c3c(c1OC)-c1c(OC)ccc(-c4ccc(C#N)cc4)c1CC3N(C)CC2 (stereo not shown)	HTR2A	ligand displacement, radioligand	–	10 µM	34%
CCN1/C(=C/C(C)=O)Sc2ccc(F)cc21	CNR1	ligand displacement, radioligand	–	10 µM	0%
COC(=O)C=Cc1ccc(OC)c(OC)c1	SRD5A1	enzyme activity in cells, inhibitor	HaCaT	50 µM	26.1%
Cc1cc(F)cc2c(CCC(=O)N[C@@H]3C(=O)NC[C@H]3O)c(-c3ccc(F)cc3)[nH]c12	CNR1	cell-free assay	–	10 µM	-2%
C#Cc1cc(-c2cc(Nc3nc(N[C@@H](C)c4ccc(F)cn4)ncc3Cl)n[nH]2)ccc1C=O	Cytoplasmic tyrosine-protein kinase BMX (BMX, Homo sapiens, UniProt P51813)	enzyme activity, inhibitor	–	0.2 µM	70.8%
CC[N+]1(C)CCc2cc(OC)c(OC)c3c2C1Cc1cccc(OC)c1-3 (stereo not shown)	HTR2A	ligand displacement, radioligand	–	10 µM	3%
COc1cc(C=CC(=O)O)ccc1OC(C)=O	SRD5A1	enzyme activity in cells, inhibitor	HaCaT	50 µM	18.6%
